The source of these data is ChEMBL document CHEMBL1148399, “Total synthesis and antitubulin activity of c10 analogues of cryptophycin-24” (2004).

Molecules are shown by their SMILES.

In the first assay the test system is CCRF-CEM. As to the kind of experiment: In vitro cytotoxicity against human CEM cell line. Format: functional. The conditions noted are these: read-out: ED50 (the source's name).
With `COc1ccc(C[C@H]2NC(=O)/C=C/C[C@@H]([C@H](C)[C@H]3O[C@@H]3c3ccccc3)OC(=O)[C@H](CC(C)C)OC(=O)CCNC2=O)cc1` [ARENASTATIN A], the EC50 was found to be 0.183 nM.

The target in another assay is Tubulin alpha chain (Sus scrofa) (UniProt P02550). As to the kind of experiment: In vitro effective concentration required to reduce the amount of microtubules assembly by tubulin assay.
Tubulin alpha chain (Sus scrofa), sequence (P02550 whole entry, looked up): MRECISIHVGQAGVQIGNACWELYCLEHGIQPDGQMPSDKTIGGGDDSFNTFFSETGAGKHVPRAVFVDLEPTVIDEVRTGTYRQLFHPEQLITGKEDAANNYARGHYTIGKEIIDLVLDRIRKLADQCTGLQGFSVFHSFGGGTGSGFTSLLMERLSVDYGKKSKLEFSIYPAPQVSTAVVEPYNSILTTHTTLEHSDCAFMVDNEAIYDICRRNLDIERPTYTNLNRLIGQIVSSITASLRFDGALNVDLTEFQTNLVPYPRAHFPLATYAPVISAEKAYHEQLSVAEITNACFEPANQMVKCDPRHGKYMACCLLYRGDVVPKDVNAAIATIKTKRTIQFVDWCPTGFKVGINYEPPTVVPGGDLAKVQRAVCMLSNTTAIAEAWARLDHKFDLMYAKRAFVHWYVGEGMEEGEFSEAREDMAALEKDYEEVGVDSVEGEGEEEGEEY
Settings: not given
Format: functional. In outline:
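Tubulin at 1.5 mg/mL was incubated with varying compound concentrations for 15 min at 37 °C in PEM buffer, pH 6.9 (0.1 M PIPES, 1 mM EGTA, 1 mM MgSO4), with 0.5 mM GTP and 8% DMSO. Microtubules were pelleted by centrifugation for 4 min at 37 °C and 50 000 rpm. Supernatant protein was measured by Bradford, and pellet protein derived from it. ED50 is the concentration reducing microtubules by 50%.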
The compound `CC(C)C[C@@H]1OC(=O)CCNC(=O)[C@@H](Cc2ccc(Cl)c(Cl)c2)NC(=O)/C=C/C[C@@H]([C@H](C)[C@H]2O[C@@H]2c2ccccc2)OC1=O` yielded an ED50 of 12600 nM.

On to `CC(C)C[C@@H]1OC(=O)CCNC(=O)[C@@H](Cc2cccc(Cl)c2)NC(=O)/C=C/C[C@@H]([C@H](C)[C@H]2O[C@@H]2c2ccccc2)OC1=O`, for which the ED50 is 7200 nM.

The compound `CC(C)C[C@@H]1OC(=O)CCNC(=O)[C@@H](Cc2ccccc2)NC(=O)/C=C/C[C@@H]([C@H](C)[C@H]2O[C@@H]2c2ccccc2)OC1=O` came in with an ED50 of 13100 nM.

As for `CC(C)C[C@@H]1OC(=O)CCNC(=O)[C@@H](Cc2ccc(Cl)cc2)NC(=O)/C=C/C[C@@H]([C@H](C)[C@H]2O[C@@H]2c2ccccc2)OC1=O`, the ED50 was found to be 12500 nM.

`COc1ccc(C[C@H]2NC(=O)/C=C/C[C@@H]([C@H](C)[C@H]3O[C@@H]3c3ccccc3)OC(=O)[C@H](CC(C)C)OC(=O)CCNC2=O)cc1` [ARENASTATIN A]: the ED50 was determined as 15800 nM.

Compound `COc1ccc(C[C@H]2NC(=O)/C=C/C[C@@H]([C@H](C)[C@H]3O[C@@H]3c3ccccc3)OC(=O)[C@H](CC(C)C)OC(=O)[C@H](C)CNC2=O)cc1Cl` [CRYPTOPHYCIN A] yielded an ED50 of 3400 nM.

A further assay relates to MCF7. As to the kind of experiment: In vitro cytotoxicity against human MCF-7 cell line. The conditions noted are these: read-out: ED50 (the source's name). The assay is classed as functional. The method, boiled down:
(§1)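 About 2000 cells/well plated in Dulbecco's MEM/F12 with 10% fetal calf serum. At 24 h the medium was replaced with fresh medium holding varying compound concentrations. After 72 h, proliferation was read by sulforhodamine B staining. ED50 is the concentration reducing cell proliferation by 50%.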
Regarding `CC(C)C[C@@H]1OC(=O)CCNC(=O)[C@@H](Cc2ccc(Cl)c(Cl)c2)NC(=O)/C=C/C[C@@H]([C@H](C)[C@H]2O[C@@H]2c2ccccc2)OC1=O`, the EC50 was 0.08 nM.

With `CC(C)C[C@@H]1OC(=O)CCNC(=O)[C@@H](Cc2cccc(Cl)c2)NC(=O)/C=C/C[C@@H]([C@H](C)[C@H]2O[C@@H]2c2ccccc2)OC1=O`, the EC50 amounted to 0.05 nM.

As for `CC(C)C[C@@H]1OC(=O)CCNC(=O)[C@@H](Cc2ccccc2)NC(=O)/C=C/C[C@@H]([C@H](C)[C@H]2O[C@@H]2c2ccccc2)OC1=O`, the EC50 came to 0.34 nM.

On to `CC(C)C[C@@H]1OC(=O)CCNC(=O)[C@@H](Cc2ccc(Cl)cc2)NC(=O)/C=C/C[C@@H]([C@H](C)[C@H]2O[C@@H]2c2ccccc2)OC1=O`, for which the EC50 amounted to 0.12 nM.

On to `COc1ccc(C[C@H]2NC(=O)/C=C/C[C@@H]([C@H](C)[C@H]3O[C@@H]3c3ccccc3)OC(=O)[C@H](CC(C)C)OC(=O)CCNC2=O)cc1` [ARENASTATIN A], for which the EC50 amounted to 0.13 nM.

As to `COc1ccc(C[C@H]2NC(=O)/C=C/C[C@@H]([C@H](C)[C@H]3O[C@@H]3c3ccccc3)OC(=O)[C@H](CC(C)C)OC(=O)[C@H](C)CNC2=O)cc1Cl` [CRYPTOPHYCIN A], the EC50 came out at 0.009 nM.

The next assay relates to NCI/ADR-RES. Briefly: In vitro cytotoxicity against human MCF-7/Adr breast cancer cell line. Format: functional. The following applies: read-out: ED50 (the source's name). The method, boiled down:
as §1
On to `CC(C)C[C@@H]1OC(=O)CCNC(=O)[C@@H](Cc2ccc(Cl)c(Cl)c2)NC(=O)/C=C/C[C@@H]([C@H](C)[C@H]2O[C@@H]2c2ccccc2)OC1=O`, for which the EC50 turned out to be 3.4 nM.

On to `CC(C)C[C@@H]1OC(=O)CCNC(=O)[C@@H](Cc2cccc(Cl)c2)NC(=O)/C=C/C[C@@H]([C@H](C)[C@H]2O[C@@H]2c2ccccc2)OC1=O`, for which the EC50 stood at 0.58 nM.

On to `CC(C)C[C@@H]1OC(=O)CCNC(=O)[C@@H](Cc2ccccc2)NC(=O)/C=C/C[C@@H]([C@H](C)[C@H]2O[C@@H]2c2ccccc2)OC1=O`, for which the EC50 came to 1.57 nM.

On to `CC(C)C[C@@H]1OC(=O)CCNC(=O)[C@@H](Cc2ccc(Cl)cc2)NC(=O)/C=C/C[C@@H]([C@H](C)[C@H]2O[C@@H]2c2ccccc2)OC1=O`, for which the EC50 is 0.66 nM.

With `COc1ccc(C[C@H]2NC(=O)/C=C/C[C@@H]([C@H](C)[C@H]3O[C@@H]3c3ccccc3)OC(=O)[C@H](CC(C)C)OC(=O)CCNC2=O)cc1` [ARENASTATIN A], the EC50 worked out at 0.25 nM.

For the compound `COc1ccc(C[C@H]2NC(=O)/C=C/C[C@@H]([C@H](C)[C@H]3O[C@@H]3c3ccccc3)OC(=O)[C@H](CC(C)C)OC(=O)[C@H](C)CNC2=O)cc1Cl` [CRYPTOPHYCIN A], the EC50 came to 0.018 nM.

The test system of another assay is KB. Briefly: In vitro cytotoxicity against human KB cancer cell line. The conditions noted are these: read-out: ED50 (the source's name). Format: functional.
As to `COc1ccc(C[C@H]2NC(=O)/C=C/C[C@@H]([C@H](C)[C@H]3O[C@@H]3c3ccccc3)OC(=O)[C@H](CC(C)C)OC(=O)CCNC2=O)cc1` [ARENASTATIN A], the EC50 was 0.005 nM.
